Data: PubChem BioAssay
Active and inactive are the calls of the source.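 How the source made its calls, unless noted: active means viability loss from added drug above about 55%, and viability with drug at most 40%, in both replicates (limit read from the data, passing the limit was not always enough); inconclusive means both conditions met in only one replicate; inactive means neither replicate meets both conditions.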

Assays:
[1] = reducers of endogenous Her2 protein level, primary screen, SKBR3 breast tumor cells, AlphaScreen, ATP viability (AID 461;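 active means Her2 level under about 52% in both replicate screens, with viability over 70% of control, limit read from the data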;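 on Her2 level: lower value means less Her2 protein in the cells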;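 on viability: percent of carrier control wells set as 100% viability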); settings: 18-24 h, measured here: SKBR3 viability, ATP luminescence, at 10 µM
[2] = target: Receptor tyrosine-protein kinase erbB-2 (Homo sapiens) (UniProt P04626); assay: as above; settings: 18-24 h, at 10 µM, stronger effect = lower value
[3] = SK-BR-3 cell growth inhibitors, pilot screen, 24 h, human (AID 572;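 active means viability at or below 10% of carrier control in both of two separate runs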;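 further: compound exposure lasted between 18 and 24 h rather than exactly 24 h; 100% = carrier-treated control wells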); settings: SK-BR-3 viability, CellTiter-Glo luminescence, at 10 µM, stronger effect = lower value
[4] = HUVEC growth inhibition – cell-based, human, primary screen (AID 575;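 active means viability at or below 30% in both replicate assays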;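 further: 100% = median of untreated cell wells with 0.1% DMSO on each plate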); settings: HUVEC proliferation, CellTiter-Glo luminescence, 72 h; at 10 µM; stronger effect = lower value
Summary of the method: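 Test system: primary human umbilical vein endothelial cells. Quantity: 1250 cells/well. Compound: single 10 µM dose, 0.1% DMSO, from 5x medium stock. Timing: 72 h treatment at 37 °C. Detection: ATP-based CellTiter-Glo luminescent read. Benchmarks: vehicle and MePR control wells. Format: 384-well plates coated with collagen.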

[5] = growth inhibitors of H69AR lung tumor, primary screen, human, duplicate replicates (AID 580;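 active means viability at or under a set limit in both replicates, limit being median viability minus 3 SD, cut at about 48% in these data, passing the limit was not always enough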;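 further: 100% = mean luminescence of untreated wells and 0% = no signal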); settings: H69AR lung tumor cells viability, ATP luminescence, 72 h; at 10 µM; stronger effect = lower value
[6] = reversal of MRP1-mediated doxorubicin resistance, pilot screen, H69AR cells, doxorubicin co-treatment (AID 601); settings: CellTiter-Glo, 72 h, at 10 µM; for differential viability (reversal): stronger effect = higher value
[7] = 384-well plate pilot, post-Golgi transport modulator project, inhibition of yeast transport mutant growth (AID 636; in the data active means inhibition above about 31%); settings: absorbance 615 nm, about 18 h, stronger effect = higher value
[8] = growth suppression of yeast trafficking mutant, preliminary HTS, modulators of trafficking downstream of Golgi apparatus project, 1536-format plate, OD 615 nm (AID 637; in the data active means inhibition above about 30%); settings: yeast transport mutant growth, absorbance 615 nm, 18 h; stronger effect = higher value
[9] = H69AR cells + 2 uM doxorubicin, measured here: viability with 2 uM doxorubicin, stronger effect = lower value
[10] = H69AR cells, compound alone cytotoxicity

Sequence of Receptor tyrosine-protein kinase erbB-2 (Homo sapiens) (P04626 whole entry, looked up): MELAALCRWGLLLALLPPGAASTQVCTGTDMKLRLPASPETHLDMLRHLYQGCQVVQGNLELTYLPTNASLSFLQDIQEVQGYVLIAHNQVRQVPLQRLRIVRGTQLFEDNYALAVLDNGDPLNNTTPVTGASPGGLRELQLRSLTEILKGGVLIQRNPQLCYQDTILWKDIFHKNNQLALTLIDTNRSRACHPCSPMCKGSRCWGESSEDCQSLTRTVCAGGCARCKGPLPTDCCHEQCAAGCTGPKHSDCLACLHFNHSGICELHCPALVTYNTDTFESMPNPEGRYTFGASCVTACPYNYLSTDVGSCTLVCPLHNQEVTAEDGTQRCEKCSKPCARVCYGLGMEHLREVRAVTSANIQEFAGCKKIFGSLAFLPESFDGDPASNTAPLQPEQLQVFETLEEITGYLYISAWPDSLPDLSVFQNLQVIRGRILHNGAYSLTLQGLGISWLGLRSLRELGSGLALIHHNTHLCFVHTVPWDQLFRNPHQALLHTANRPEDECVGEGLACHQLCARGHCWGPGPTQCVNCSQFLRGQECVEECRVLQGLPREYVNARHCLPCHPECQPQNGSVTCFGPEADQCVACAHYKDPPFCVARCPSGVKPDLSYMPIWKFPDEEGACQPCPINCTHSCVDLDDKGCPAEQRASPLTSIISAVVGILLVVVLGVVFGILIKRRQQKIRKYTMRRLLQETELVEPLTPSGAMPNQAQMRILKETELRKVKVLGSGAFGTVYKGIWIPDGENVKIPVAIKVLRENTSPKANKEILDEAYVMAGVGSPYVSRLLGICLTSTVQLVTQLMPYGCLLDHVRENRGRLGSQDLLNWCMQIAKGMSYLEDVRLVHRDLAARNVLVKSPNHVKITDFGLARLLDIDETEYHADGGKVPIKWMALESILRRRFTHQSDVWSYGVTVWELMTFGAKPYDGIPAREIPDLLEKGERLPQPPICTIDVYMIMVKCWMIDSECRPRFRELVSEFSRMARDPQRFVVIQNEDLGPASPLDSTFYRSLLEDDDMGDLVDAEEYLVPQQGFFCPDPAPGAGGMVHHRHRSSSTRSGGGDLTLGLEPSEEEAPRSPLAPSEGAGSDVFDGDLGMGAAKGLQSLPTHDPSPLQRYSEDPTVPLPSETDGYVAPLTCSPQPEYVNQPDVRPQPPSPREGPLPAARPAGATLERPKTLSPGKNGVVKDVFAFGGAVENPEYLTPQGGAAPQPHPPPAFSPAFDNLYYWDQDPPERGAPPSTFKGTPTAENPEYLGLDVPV

Row | Compound | viability [1] | Her2 level [2] | viability [3] | viability [4] | viability [5] | differential viability (reversal) ([6]; H69AR cells + 2 uM doxorubicin) | viability [6, 9] | viability [6, 10] | inhibition [7] | inhibition [8]
1 | c1ccc2ncc(-n3cnnn3)cc2c1 | 99.5% | 105% (inactive) | 99.5% (inactive) | 83.2% (inactive) | 94% (inactive) | 6.05% (inactive) | 87.9% | 94% | -3.24% (inactive) | 5.74% (inactive)
2 | COCCN(C(=O)CCC(=O)Nc1ccccn1)C(C(=O)NC1CCCC1)c1ccc(OC)cc1 (stereo not given) | 106% | 105% (inactive) | 106% (inactive) | 94.6% (inactive) | 111% (inactive) | 14.3% (inactive) | 96.3% | 111% | 2.57% (inactive) | -0.49% (inactive)
3 | CC(C(=O)c1ccccc1)n1cnc2ccccc2c1=O (stereo not given) | 94.5% | 87% (inactive) | 94.5% (inactive) | 86.6% (inactive) | 89.6% (inactive) | 9.12% (inactive) | 80.5% | 89.6% | -5.73% (inactive) | 2.42% (inactive)
4 | O=C(Cn1ccc2ccccc2c1=O)NCCC(=O)N1CCN(C(=O)c2ccco2)CC1 | 89.5% | 109% (inactive) | 89.5% (inactive) | 102% (inactive) | 98.1% (inactive) | 6.74% (inactive) | 91.4% | 98.1% | -1.6% (inactive) | -2.3% (inactive)
5 | CCc1ccccc1OCCCCCNCCO | 85.5% | 91% (inactive) | 85.5% (inactive) | 93.3% (inactive) | 81.8% (inactive) | -5.63% (inactive) | 87.4% | 81.8% | -2.05% (inactive) | -1.5% (inactive)
6 | O=C(N1CCOCC1)N1CCC(NC(=O)C23CC4CC(CC(C4)C2)C3)CC1 | 90% | 88% (inactive) | 90% (inactive) | 99.6% (inactive) | 98.8% (inactive) | 8.44% (inactive) | 90.4% | 98.8% | -6% (inactive) | 4.84% (inactive)
7 | CC(C)(C)C(=O)CNS(=O)(=O)c1ccc(S(=O)(=O)NC2CCCC2)cc1 | 104% | 92% (inactive) | 104% (inactive) | 115% (inactive) | 98.8% (inactive) | 11.2% (inactive) | 87.6% | 98.8% | -3.56% (inactive) | 1.9% (inactive)
8 | O=C(c1ccc2c(c1)[nH]c(=S)n1c3ccccc3nc21)N1CCN(c2ncccn2)CC1 | 100% | 82% (inactive) | 100% (inactive) | 88.7% (inactive) | 96.3% (inactive) | 5.5% (inactive) | 90.8% | 96.3% | -3.95% (inactive) | 3.67% (inactive)
9 | CCCC(=O)Nc1nnc(CC(=O)OCC)s1 | 111% | 108% (inactive) | 111% (inactive) | 113% (inactive) | 88.1% (inactive) | -0.96% (inactive) | 89% | 88.1% | -2.21% (inactive) | -7.14% (inactive)
10 | Cc1nc2c(o1)CCc1ccccc1C2O (stereo not given) | 96% | 91% (inactive) | 96% (inactive) | 93.9% (inactive) | 94.4% (inactive) | -5.3% (inactive) | 99.7% | 94.4% | -4% (inactive) | -2.95% (inactive)
11 | O=C(CSc1nc(-c2ccccc2)cs1)NCc1ccco1 | 100% | 102% (inactive) | 100% (inactive) | 103% (inactive) | 94.8% (inactive) | 1.79% (inactive) | 93% | 94.8% | -6.08% (inactive) | -9.18% (inactive)
12 | CCS(=O)(=O)c1nc2ccccc2n1CC(=O)N1CCCCC1 | 88.5% | 82.5% (inactive) | 88.5% (inactive) | 96.7% (inactive) | 80.4% (inactive) | 3.6% (inactive) | 76.8% | 80.4% | -3.42% (inactive) | 0.79% (inactive)
13 | O=C(CSc1nnc2sc3ccccc3n12)c1ccco1 | 95% | 85.5% (inactive) | 95% (inactive) | 118% (inactive) | 102% (inactive) | 16.9% (inactive) | 85.3% | 102% | -4.46% (inactive) | -6% (inactive)
14 | COc1ccc(N2CCC(CNS(=O)(=O)c3cccc(C(F)(F)F)c3)C2)cc1 (stereo not given) | 98% | 95% (inactive) | 98% (inactive) | 84.5% (inactive) | 86.7% (inactive) | -2.23% (inactive) | 88.9% | 86.7% | -2.63% (inactive) | 16.6% (inactive)
15 | Cc1cc(C)n(-c2nc3ccccc3c(=O)n2OCCOc2ccccc2)n1 | 78% | 93% (inactive) | 78% (inactive) | 97.2% (inactive) | 89.6% (inactive) | 10.3% (inactive) | 79.3% | 89.6% | -0.13% (inactive) | -6.07% (inactive)
16 | O=C(NCc1ccccn1)C(C(=O)c1ccc(F)cc1)n1ccccc1=O (stereo not given) | 86.5% | 95.5% (inactive) | 86.5% (inactive) | 97.9% (inactive) | 96.4% (inactive) | -3.97% (inactive) | 100% | 96.4% | -4.05% (inactive) | 4.1% (inactive)
